Data set [1] can be described thus: Selectivity index, ratio of CC50 for human HuH7 cells infected with HCV con1 subgenomic replicon to EC50 for HCV con1 subgenomic replicon. The class given is toxicity. The conditions noted are these: read-out: Ratio CC50/EC50. An outline of the steps: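 Ratio of CC50 (CellTiter-Blue viability after 3 days) to EC50 (HCV RNA by QRT-PCR). Both were measured in Huh-7 Con1 subgenomic replicon cells in DMEM with 2% FBS and 0.5% DMSO at 37 °C.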

Data set [2] has as its system Hepatitis C virus. In words: Antiviral activity against HCV con1 subgenomic replicon infected in human HuH7 cells assessed as reduction in viral RNA level by qRT-PCR analysis. In kind it is functional, organism-based, Hepacivirus hominis. The conditions noted are these: isolate Con1, Huh-7. An outline of the steps:
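Huh-7 cells carrying a subgenomic Con1 HCV replicon (neomycin phosphotransferase, kept under 0.25 mg/ml G418) were exposed to serially diluted compound in DMEM with 2% FBS and 0.5% DMSO, without G418, at 37 °C. Total RNA was extracted and HCV RNA copies were measured by multiplex QRT-PCR (Taqman). EC50 was obtained by 4-parameter curve fit.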
(In general: In antiviral work, replicon cells carry a viral genome segment that copies itself.)

Data set [3] in a line: Prodrug activation in human hepatocytes assessed as half life of [[(2S,3S,4R,5R)-5-(2-amino-6-oxo-1H-purin-9-yl)-2,4-difluoro-3-hydroxy-4-methyl-tetrahydrofuran-2-yl]methoxy-hydroxy-phosphoryl]phosphono hydrogen phosphate metabolite at 50 uM incubated for 24 hrs followed by medium replacement measured after 6 hrs by LC-MS/MS analysis. The class given is ADME, cell-based, Hepatocyte. The essentials: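 Primary human hepatocytes acclimated overnight at 37 °C, 5% CO2, then given 50 μM compound for 24 h. Medium replaced with blank medium and cells sampled at 0, 3, 6, 10, 24 and 48 h. Cells washed with cold saline and lysed in 70/30 methanol/water; NTP measured by LC-MS/MS. Half-life obtained by first-order fit of the terminal phase (n = 3).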

Data set [4] is described as follows: Prodrug activation in human hepatocytes assessed as [[(2S,3S,4R,5R)-5-(2-amino-6-oxo-1H-purin-9-yl)-2,4-difluoro-3-hydroxy-4-methyl-tetrahydrofuran-2-yl]methoxy-hydroxy-phosphoryl]phosphono hydrogen phosphate metabolite formation per million cells at 50 uM incubated for 24 hrs by LC-MS/MS analysis. The class given is ADME, cell-based, Hepatocyte. An outline of the steps: (§1)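 Primary human hepatocytes (1.5-2 million cells/well) acclimated overnight at 37 °C, 5% CO2, then incubated 24 h with 50 μM extracellular compound. Cells washed with cold 0.9% NaCl and lysed in 70/30 methanol/water. Extract dried and reconstituted, then analysed by LC-MS/MS with an internal standard; reported as pmol per million cells.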

The nature of data set [5]: Cytotoxicity against human HuH7 cells incubated for 8 days by cellTiter-Glo assay. The class given is cell-based, Huh-7. An outline of the steps:
(§2)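 Cells (1×10^5/well) on collagen I-coated wells, first kept 8 days in recommended medium without drug, then exposed to compound for 8 days with refeeding every other day. Viability read by CellTiter-Glo luminescence; CC50 derived by curve fitting.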
On the technique in general: Cellular ATP, detected with luciferase, serves as a proxy for viable cell number.

Data set [6] in a line: Cytotoxicity against human HeLa cells incubated for 8 days by cellTiter-Glo assay. The class given is cell-based. The essentials: as §2
A short description of data set [7]: Prodrug activation in human hepatocytes assessed as nucleoside monophosphate metabolite formation per million cells incubated for 24 hrs. The class given is ADME, cell-based, Hepatocyte. The essentials: as §1
Data set [8] in a line: Cytotoxicity against human MT4 cells incubated for 8 days by cellTiter-Glo assay. In kind it is cell-based. The essentials: as §2
Data set [9] in a line: Prodrug activation in Beagle dog assessed as [[(2S,3S,4R,5R)-5-(2-amino-6-oxo-1H-purin-9-yl)-2,4-difluoro-3-hydroxy-4-methyl-tetrahydrofuran-2-yl]methoxy-hydroxy-phosphoryl]phosphono hydrogen phosphate metabolite formation in liver at 9.69 mg/kg, po measured at 4 hrs post dose by LC-MS/MS analysis. The conditions noted are these: in vivo. In kind it is ADME, organism-based, Canis lupus familiaris. The essentials: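 Male non-naïve beagle dogs (n=2 per time point), fasted overnight, single oral dose of 9.69 mg/kg (5 mg/kg parent nucleoside equivalent) as a solution in 40% PEG400 in water. Animals anesthetized with pentobarbital before liver collection. Liver NTP measured by negative-ion LC-MS/MS against standards spiked into blank liver homogenate.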

The nature of data set [10]: Prodrug activation in human hepatocytes assessed as time at which [[(2S,3S,4R,5R)-5-(2-amino-6-oxo-1H-purin-9-yl)-2,4-difluoro-3-hydroxy-4-methyl-tetrahydrofuran-2-yl]methoxy-hydroxy-phosphoryl]phosphono hydrogen phosphate metabolite formation reached steady state at 10 uM incubated for 2 to 72 hrs by LC-MS/MS analysis. The class given is ADME, cell-based, Hepatocyte. The essentials:
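Primary human hepatocytes acclimated overnight at 37 °C, 5% CO2, then continuously incubated with 10 μM compound and sampled over 2-72 h. Cells washed with cold saline and lysed in 70/30 methanol/water. Intracellular NTP quantified by negative-ion LC-MS/MS against standards spiked into untreated hepatocyte lysate.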

Data set [11] in a line: Prodrug activation in human hepatocytes assessed as [[(2S,3S,4R,5R)-5-(2-amino-6-oxo-1H-purin-9-yl)-2,4-difluoro-3-hydroxy-4-methyl-tetrahydrofuran-2-yl]methoxy-hydroxy-phosphoryl]phosphono hydrogen phosphate metabolite formation at 0.5 to 50 uM incubated for 24 hrs by LC-MS/MS analysis. In kind it is ADME, cell-based, Hepatocyte. An outline of the steps:
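Primary human hepatocytes from three donors, acclimated overnight at 37 °C, 5% CO2, incubated 24 h across a range of extracellular compound concentrations. Cells washed with cold saline and lysed in 70/30 methanol/water. Intracellular NTP measured by negative-ion LC-MS/MS against standards spiked into untreated hepatocyte lysate; mean ± standard deviation reported.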

The nature of data set [12]: Prodrug activation in human hepatocytes assessed as [[(2S,3S,4R,5R)-5-(2-amino-6-oxo-1H-purin-9-yl)-2,4-difluoro-3-hydroxy-4-methyl-tetrahydrofuran-2-yl]methoxy-hydroxy-phosphoryl]phosphono hydrogen phosphate metabolite formation after 24 to 48 hrs by LC-MS/MS analysis. In kind it is ADME, cell-based, Hepatocyte.
The nature of data set [13]: Cytotoxicity against human U937 cells incubated for 8 days by cellTiter-Glo assay. In kind it is cell-based, U-937. An outline of the steps: as §2
Data set [14] in a line: Cytotoxicity against human HuH7 cells infected with HCV con1 subgenomic replicon assessed as reduction in cell viability measured after 3 days by CellTiter-blue cell viability assay. The class given is cell-based, Huh-7. The essentials: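 Run in the replicon-bearing Huh-7 cells under the same settings as the antiviral read (DMEM, 2% FBS, 0.5% DMSO, no G418, 37 °C). After 3 days of treatment, viability was read with CellTiter-Blue and CC50 was derived by curve fitting.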

Data set [15] in a line: Cytotoxicity against human HepG2 cells incubated for 8 days by cellTiter-Glo assay. The class given is cell-based. An outline of the steps: as §2
Data set [16] can be described thus: Cytotoxicity against human A549 cells incubated for 8 days by cellTiter-Glo assay. The class given is cell-based. An outline of the steps: as §2

Some results are limits rather than exact numbers.

One may read the EC50 as the concentration giving half of the maximal effect. A word on the CC50: it is the concentration giving 50% cytotoxicity. Regarding `CCOc1nc(N)nc2c1ncn2[C@@H]1O[C@](F)(COP(=O)(N[C@@H](C)C(=O)OC(C)C)Oc2ccccc2)[C@@H](O)[C@@]1(C)F` (stereo partly specified), in data set [1], the selectivity ratio is over 7000. In addition, the EC50 in [2] came to 0.014 µM. In addition, in [3], the t1/2 came to 11.2 h. Besides, the Drug metabolism in data set [4] was 271 pmol; in data set [7], 89 pmol; in data set [9] it was 11.2 µM; in [11], “Metabolite_Detected”; in data set [12], “Metabolite_Notdetected”. Moreover, the cytotoxic concentration (CC50) at 192 h is over 100 µM in [5]; over 100 µM in data set [6]; 92 µM in data set [8]; 10 µM in data set [13]; over 100 µM in data set [15]; over 100 µM in data set [16]. In addition, in data set [10], the Time lay in the range of 2 to 16 h. The CC50 at 72 h in [14] was over 100 µM.

The record behind these values is ChEMBL document CHEMBL4622986, “Synthesis and Anti-HCV Activity of Sugar-Modified Guanosine Analogues: Discovery of AL-611 as an HCV NS5B Polymerase Inhibitor for the Treatment of Chronic Hepatitis C” (J Med Chem, 2020).
